Experiment [1] addresses T1, Vitamin D3 receptor (Homo sapiens) (UniProt P11473).
T1 sequence (whole entry): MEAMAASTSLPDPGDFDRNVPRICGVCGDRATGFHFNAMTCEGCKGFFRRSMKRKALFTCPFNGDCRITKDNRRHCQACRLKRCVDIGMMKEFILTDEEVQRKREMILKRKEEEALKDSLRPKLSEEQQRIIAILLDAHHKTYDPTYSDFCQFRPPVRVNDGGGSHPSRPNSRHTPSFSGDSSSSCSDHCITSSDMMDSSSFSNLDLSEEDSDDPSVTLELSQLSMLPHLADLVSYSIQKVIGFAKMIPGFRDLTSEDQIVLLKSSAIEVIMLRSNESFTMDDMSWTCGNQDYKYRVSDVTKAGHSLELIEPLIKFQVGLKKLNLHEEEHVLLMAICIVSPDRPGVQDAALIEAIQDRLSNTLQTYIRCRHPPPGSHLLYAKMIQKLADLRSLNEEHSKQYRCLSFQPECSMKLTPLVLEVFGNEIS
Nature of the experiment: Agonist activity at VDR in human MG-63 cells assessed as transcriptional activation of osteopontin gene after 3 days by luciferase reporter gene assay relative to 1,25(OH)2D3. It counts as cell-based. The method in brief: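 MG-63 cells seeded 2×10^3/well, 24 h at 37 °C, 5% CO2. Cotransfected with VDRE-luciferase construct (three osteopontin-promoter VDRE repeats, 0.05 µg) plus pRL-SV40 (0.001 µg) by lipofection. Kept 8 h in MEM with 5% DCC-FBS, then dosed 10^-7 to 10^-11 mol/L (0.1% DMSO) for 3 days. Dual-luciferase readout on lysates. EC50 expressed as ratio to 1,25(OH)2D3 (set 100%).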
For orientation: In a reporter assay the amount or activity of a reporter protein is the signal.

Experiment [2] deals with T1, Vitamin D3 receptor (Homo sapiens). Nature of the experiment: Agonist activity at VDR in human MG-63 cells assessed as osteocalcin production compound incubated for 8 hrs measured after 4 days by EIA relative to 1,25(OH)2D3. It counts as cell-based. The method in brief:
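MG-63 cells seeded 2×10^3/well in serum-free MEM, 24 h at 37 °C, 5% CO2; washed and switched to 5% DCC-FBS/MEM. Serial dilutions 10^-7 to 10^-11 mol/L (0.1% DMSO) applied 8 h, then medium replaced and culture continued 4 days. Gla-type osteocalcin in supernatant measured by EIA at 450 nm against standards. EC50 expressed as ratio to 1,25(OH)2D3 (set 100%).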

In the next experiment the test system is HL-60. Nature of the experiment: Induction of human HL60 cell differentiation after 4 days by WST-8 assay relative to 1.25-OH2 D3. It counts as functional. The method in brief:
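HL-60 cells seeded 2×10^5 cells/mL in RPMI-1640 with 10% heat-inactivated FBS and antibiotics, 37 °C, 5% CO2. Cultured 4 days with 10^-10 to 10^-7 M compound. On the final day, PMA (final 100 ng/mL) plus WST-8 (final 20%) added for 90 min; absorbance change read at 450 nm. EC50 expressed as ratio to 1,25(OH)2D3 (set 100%).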
A general note: Formazan colour is commonly taken as a measure of viable cells.

Consider `CCC(O)(/C=C/c1ccc(C(CC)(CC)c2ccc(OC[C@@H](O)CCC(=O)[O-])c(C)c2)cc1C)CC.[Na+]`, for which the Activity came to 105% in experiment [1], 447% in experiment [2] and 126% with HL-60.

`CCC(CC)(c1ccc(OCC(O)CO)c(C)c1)c1ccc(OCC(O)C(C)(C)C)c(C)c1` (centres undefined) [LG-190178]: the Activity in experiment [2] came to 185%; in the experiment on HL-60 it was 71%.

Consider `CCC(CC)(c1ccc(C#CC(O)(C(F)(F)F)C(F)(F)F)c(C)c1)c1ccc(OC[C@@H](O)CCC(=O)[O-])c(C)c1.[Na+]`, for which the Activity is 30% in experiment [1], 546% in experiment [2] and 227% in the experiment with HL-60.

Consider `CCC(CC)(c1ccc(CCC(O)(C(F)(F)F)C(F)(F)F)c(C)c1)c1ccc(OC[C@@H](O)CCC(=O)[O-])c(C)c1.[Na+]`, for which the Activity in experiment [1] was found to be 91%; in experiment [2], 429%; with HL-60, 106%.

Take `CCC(CC)(c1ccc(/C=C/C(O)(C(F)(F)F)C(F)(F)F)c(C)c1)c1ccc(OC[C@@H](O)CCC(=O)[O-])c(C)c1.[Na+]`: the Activity was found to be 592% in experiment [1], 3750% in experiment [2] and 252% with HL-60.

Source of the values: ChEMBL document CHEMBL2311371, “Effects of fluorines on nonsecosteroidal vitamin D receptor agonists” (2013).
